In ChEMBL document CHEMBL1124364, “3-Sulfonyl-1-carba-1-dethiacephems” (1989):
≈ marks a conversion by molar mass, not a printed value.

Key:
Assay type in all cases: functional
Haemophilus influenzae = assay: Minimum inhibitory concentration against Haemophilus influenzae (C.L.)
Procedure, shortened: (§1)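 Agar dilution: compounds diluted in 0.1 M phosphate buffer pH 7.0 and incorporated into Mueller-Hinton agar with 1% Bacto-Supplement C at 50 °C. Fresh overnight cultures diluted to about 1×10^4 cells/µL; 1 µL spotted on plates. Incubated overnight at 35 °C in ambient air. MIC taken as the lowest concentration preventing visible growth.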

Escherichia coli [1] = assay: Minimum inhibitory concentration against Escherichia coli (EC14); procedure, shortened: as §1
Providencia rettgeri = assay: Minimum inhibitory concentration against Proteus rettgeri (C24); procedure, shortened: as §1
[2] = tested on: Staphylococcus epidermidis; assay: Minimum inhibitory concentration against Staphylococcus epidermidis (222); procedure, shortened: as §1
Enterobacter cloacae [3] = assay: Minimum inhibitory concentration against Enterobacter cloacae (265A beta-lactamase containing); procedure, shortened: as §1
Klebsiella [4] = assay: Minimum inhibitory concentration against Klebsiella (KAE beta-lactamase containing); procedure, shortened: as §1
Pseudomonas aeruginosa = assay: Minimum inhibitory concentration against Pseudomonas aeruginosa (X528); procedure, shortened: as §1
Klebsiella [5] = assay: Minimum inhibitory concentration against Klebsiella (X26); procedure, shortened: as §1
Streptococcus pyogenes = assay: Minimum inhibitory concentration against Streptococcus pyogenes (C203); procedure, shortened: as §1
Morganella morganii = assay: Minimum inhibitory concentration against Proteus morganii (PR 15); procedure, shortened: as §1
Enterobacter cloacae [6] = assay: Minimum inhibitory concentration against Enterobacter cloacae (EB5); procedure, shortened: as §1
Escherichia coli [7] = assay: Minimum inhibitory concentration against Escherichia coli (TEM beta-lactamase containing); procedure, shortened: as §1
Streptococcus pneumoniae = assay: Minimum inhibitory concentration against Streptococcus pneumoniae (PARK); procedure, shortened: as §1
Salmonella = assay: Minimum inhibitory concentration against Salmonella (X514); procedure, shortened: as §1
Staphylococcus aureus = assay: Minimum inhibitory concentration against Staphylococcus aureus (X1.1); procedure, shortened: as §1
[8] = Haemophilus influenzae, read-out: MIC
[9] = Escherichia coli, read-out: MIC
[10] = Providencia rettgeri, read-out: MIC
[11] = Staphylococcus epidermidis, read-out: MIC
[12] = Enterobacter cloacae, read-out: MIC
[13] = Pseudomonas aeruginosa, read-out: MIC
[14] = Streptococcus pyogenes, read-out: MIC
[15] = Morganella morganii, read-out: MIC
[16] = Streptococcus pneumoniae, read-out: MIC
[17] = Staphylococcus aureus, read-out: MIC

CO/N=C(/C(=O)N[C@@H]1C(=O)N2C(C(=O)O)=C(S(=O)(=O)c3cccs3)CC[C@H]12)c1csc(N)n1
MIC (Haemophilus influenzae; [8]): 1 µg/mL (≈ 1.95 µM)
MIC (Escherichia coli [1]; [9]): 2 µg/mL (≈ 3.91 µM)
MIC (Providencia rettgeri; [10]): 64 µg/mL (≈ 125 µM)
MIC [2, 11]: 16 µg/mL (≈ 31.3 µM)
MIC (Enterobacter cloacae [3]; [12]): > 128 µg/mL
MIC (Klebsiella [4]; Klebsiella, read-out: MIC): > 128 µg/mL
MIC (Pseudomonas aeruginosa; [13]): > 128 µg/mL
MIC (Klebsiella [5]; Klebsiella, read-out: MIC): 2 µg/mL (≈ 3.91 µM)
MIC (Streptococcus pyogenes; [14]): 0.015 µg/mL (≈ 0.0293 µM)
MIC (Morganella morganii; [15]): 64 µg/mL (≈ 125 µM)
MIC (Enterobacter cloacae [6]; [12]): 8 µg/mL (≈ 15.6 µM)
MIC (Escherichia coli [7]; [9]): 128 µg/mL (≈ 250 µM)
MIC (Streptococcus pneumoniae; [16]): 0.03 µg/mL (≈ 0.0586 µM)
MIC (Salmonella; Salmonella, read-out: MIC): 0.5 µg/mL (≈ 0.977 µM)
MIC (Staphylococcus aureus; [17]): 4 µg/mL (≈ 7.82 µM)

CO/N=C(/C(=O)N[C@@H]1C(=O)N2C(C(=O)O)=C(S(=O)(=O)c3cccnc3)CC[C@H]12)c1csc(N)n1
MIC (Haemophilus influenzae; [8]): 1 µg/mL (≈ 1.97 µM)
MIC (Escherichia coli [1]; [9]): 1 µg/mL (≈ 1.97 µM)
MIC (Providencia rettgeri; [10]): > 128 µg/mL
MIC [2, 11]: 32 µg/mL (≈ 63.2 µM)
MIC (Enterobacter cloacae [3]; [12]): > 128 µg/mL
MIC (Klebsiella [4]; Klebsiella, read-out: MIC): > 128 µg/mL
MIC (Pseudomonas aeruginosa; [13]): > 128 µg/mL
MIC (Klebsiella [5]; Klebsiella, read-out: MIC): 2 µg/mL (≈ 3.95 µM)
MIC (Streptococcus pyogenes; [14]): 0.06 µg/mL (≈ 0.118 µM)
MIC (Morganella morganii; [15]): > 128 µg/mL
MIC (Enterobacter cloacae [6]; [12]): 16 µg/mL (≈ 31.6 µM)
MIC (Escherichia coli [7]; [9]): 4 µg/mL (≈ 7.9 µM)
MIC (Streptococcus pneumoniae; [16]): 0.125 µg/mL (≈ 0.247 µM)
MIC (Salmonella; Salmonella, read-out: MIC): 2 µg/mL (≈ 3.95 µM)
MIC (Staphylococcus aureus; [17]): 16 µg/mL (≈ 31.6 µM)

CO/N=C(/C(=O)N[C@@H]1C(=O)N2C(C(=O)O)=C(S(C)(=O)=O)CC[C@H]12)c1csc(N)n1
MIC (Haemophilus influenzae; [8]): 0.25 µg/mL (≈ 0.564 µM)
MIC (Escherichia coli [1]; [9]): 0.25 µg/mL (≈ 0.564 µM)
MIC (Providencia rettgeri; [10]): 0.5 µg/mL (≈ 1.13 µM)
MIC [2, 11]: 32 µg/mL (≈ 72.2 µM)
MIC (Enterobacter cloacae [3]; [12]): > 128 µg/mL
MIC (Klebsiella [4]; Klebsiella, read-out: MIC): 64 µg/mL (≈ 144 µM)
MIC (Pseudomonas aeruginosa; [13]): > 128 µg/mL
MIC (Klebsiella [5]; Klebsiella, read-out: MIC): 0.06 µg/mL (≈ 0.135 µM)
MIC (Streptococcus pyogenes; [14]): 0.06 µg/mL (≈ 0.135 µM)
MIC (Morganella morganii; [15]): 1 µg/mL (≈ 2.25 µM)
MIC (Enterobacter cloacae [6]; [12]): 2 µg/mL (≈ 4.51 µM)
MIC (Escherichia coli [7]; [9]): 1 µg/mL (≈ 2.25 µM)
MIC (Streptococcus pneumoniae; [16]): 0.06 µg/mL (≈ 0.135 µM)
MIC (Salmonella; Salmonella, read-out: MIC): 0.125 µg/mL (≈ 0.282 µM)
MIC (Staphylococcus aureus; [17]): 16 µg/mL (≈ 36.1 µM)

CS(=O)(=O)C1=C(C(=O)O)N2C(=O)[C@@H](NC(=O)COc3ccccc3)[C@H]2SC1 (stereo in doubt; 7 (1-S))
MIC (Haemophilus influenzae): 1 µg/mL (≈ 2.42 µM)
MIC (Escherichia coli [1]): 64 µg/mL (≈ 155 µM)
MIC (Providencia rettgeri): 128 µg/mL (≈ 310 µM)
MIC [2]: 0.25 µg/mL (≈ 0.606 µM)
MIC (Enterobacter cloacae [3]): 128 µg/mL (≈ 310 µM)
MIC (Klebsiella [4]): 128 µg/mL (≈ 310 µM)
MIC (Pseudomonas aeruginosa): 128 µg/mL (≈ 310 µM)
MIC (Klebsiella [5]): 8 µg/mL (≈ 19.4 µM)
MIC (Streptococcus pyogenes): 0.125 µg/mL (≈ 0.303 µM)
MIC (Morganella morganii): 128 µg/mL (≈ 310 µM)
MIC (Enterobacter cloacae [6]): 128 µg/mL (≈ 310 µM)
MIC (Escherichia coli [7]): 128 µg/mL (≈ 310 µM)
MIC (Streptococcus pneumoniae): 0.25 µg/mL (≈ 0.606 µM)
MIC (Salmonella): 64 µg/mL (≈ 155 µM)
MIC (Staphylococcus aureus): 0.25 µg/mL (≈ 0.606 µM)

CS(=O)(=O)C1=C(C(=O)O)N2C(=O)[C@@H](NC(=O)COc3ccccc3)[C@H]2CC1 (stereo in doubt; 7)
MIC (Haemophilus influenzae): 16 µg/mL (≈ 40.6 µM)
MIC (Escherichia coli [1]; [9]): 4 µg/mL (≈ 10.1 µM)
MIC (Providencia rettgeri; [10]): > 128 µg/mL
MIC [2, 11]: 0.5 µg/mL (≈ 1.27 µM)
MIC (Enterobacter cloacae [3]; [12]): > 128 µg/mL
MIC (Klebsiella [4]; Klebsiella, read-out: MIC): > 128 µg/mL
MIC (Pseudomonas aeruginosa; [13]): > 128 µg/mL
MIC (Klebsiella [5]; Klebsiella, read-out: MIC): 8 µg/mL (≈ 20.3 µM)
MIC (Streptococcus pyogenes): 0.015 µg/mL (≈ 0.038 µM)
MIC (Morganella morganii; [15]): > 128 µg/mL
MIC (Enterobacter cloacae [6]; [12]): > 128 µg/mL
MIC (Escherichia coli [7]; [9]): > 128 µg/mL
MIC (Streptococcus pneumoniae): 0.06 µg/mL (≈ 0.152 µM)
MIC (Salmonella): 8 µg/mL (≈ 20.3 µM)
MIC (Staphylococcus aureus; [17]): 0.25 µg/mL (≈ 0.634 µM)

N[C@@H](C(=O)N[C@@H]1C(=O)N2C(C(=O)O)=C(Cl)CS[C@H]12)c1ccccc1 [CEFACLOR ANHYDROUS]
MIC (Haemophilus influenzae; [8]): 2 µg/mL (≈ 5.44 µM)
MIC (Escherichia coli [1]; [9]): 0.5 µg/mL (≈ 1.36 µM)
MIC (Providencia rettgeri; [10]): 64 µg/mL (≈ 174 µM)
MIC [2, 11]: 4 µg/mL (≈ 10.9 µM)
MIC (Enterobacter cloacae [3]; [12]): > 128 µg/mL
MIC (Klebsiella [4]; Klebsiella, read-out: MIC): > 128 µg/mL
MIC (Pseudomonas aeruginosa; [13]): > 128 µg/mL
MIC (Klebsiella [5]; Klebsiella, read-out: MIC): 0.25 µg/mL (≈ 0.68 µM)
MIC (Streptococcus pyogenes; [14]): 0.25 µg/mL (≈ 0.68 µM)
MIC (Morganella morganii; [15]): > 128 µg/mL
MIC (Enterobacter cloacae [6]; [12]): 16 µg/mL (≈ 43.5 µM)
MIC (Escherichia coli [7]; [9]): 1 µg/mL (≈ 2.72 µM)
MIC (Streptococcus pneumoniae; [16]): 1 µg/mL (≈ 2.72 µM)
MIC (Salmonella; Salmonella, read-out: MIC): 2 µg/mL (≈ 5.44 µM)
MIC (Staphylococcus aureus; [17]): 2 µg/mL (≈ 5.44 µM)

CO/N=C(\C(=O)N[C@@H]1C(=O)N2C(C(=O)O)=C(COC(C)=O)CS[C@H]12)c1csc(N)n1 [CEFOTAXIME]
MIC (Haemophilus influenzae; [8]): 0.015 µg/mL (≈ 0.0329 µM)
MIC (Escherichia coli [1]; [9]): 0.03 µg/mL (≈ 0.0659 µM)
MIC (Providencia rettgeri; [10]): 0.125 µg/mL (≈ 0.274 µM)
MIC [2, 11]: 2 µg/mL (≈ 4.39 µM)
MIC (Enterobacter cloacae [3]; [12]): 32 µg/mL (≈ 70.3 µM)
MIC (Klebsiella [4]; Klebsiella, read-out: MIC): 2 µg/mL (≈ 4.39 µM)
MIC (Pseudomonas aeruginosa; [13]): 32 µg/mL (≈ 70.3 µM)
MIC (Klebsiella [5]; Klebsiella, read-out: MIC): 0.008 µg/mL (≈ 0.0176 µM)
MIC (Streptococcus pyogenes; [14]): 0.015 µg/mL (≈ 0.0329 µM)
MIC (Morganella morganii; [15]): 0.25 µg/mL (≈ 0.549 µM)
MIC (Enterobacter cloacae [6]; [12]): 0.125 µg/mL (≈ 0.274 µM)
MIC (Escherichia coli [7]; [9]): 0.03 µg/mL (≈ 0.0659 µM)
MIC (Streptococcus pneumoniae; [16]): 0.015 µg/mL (≈ 0.0329 µM)
MIC (Salmonella; Salmonella, read-out: MIC): 0.03 µg/mL (≈ 0.0659 µM)
MIC (Staphylococcus aureus; [17]): 2 µg/mL (≈ 4.39 µM)
